# Data: paper PMC11413667 (Acta Pharmaceutica Sinica. B, 2024)
# What was measured:
# [1] = test system: 4T1 cells; test: MTT cytotoxicity; type: cell-based, mouse; conditions: increasing dosage, n = 4
# In short: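 4T1 cells, cultured in DMEM with 10% FBS and 1% pen-strep at 37 °C, 5% CO2, were seeded overnight until adherent. They were then exposed to a concentration series of test compound. Light groups received 638 nm, 29.8 mW/cm2 for 12 min. Viability was measured by standard MTT relative to untreated cells, n = 4, mean ± SD.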
# [2] = test system: 4T1 cells; test: Annexin V-FITC/PI flow cytometry; type: cell-based, mouse; conditions: upon light
# In short: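 Mouse 4T1 cells, grown in DMEM with 10% FBS and 1% pen-strep at 37 °C, 5% CO2, were exposed to test compound at one fixed concentration for 6 h in the dark. Cells were then irradiated (638 nm, 29.8 mW/cm2, 15 min) or left unirradiated, and stained with Annexin V-FITC and PI for 15 min. Apoptotic and necrotic fractions were read by flow cytometry.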
# [3] = test system: 4T1 tumor; conditions: i.v., PT 20 mg/kg, PTI 25 mg/kg, 0.5-12 h
compound,measurement,setting,value
O=C1[C@H](Cc2ccc(O)cc2)N2C(=O)CCN(C(=O)NCc3ccccc3)[C@H]2CN1Cc1cccc2ccccc12 [ICG-001],"Cytotoxicity (MTT), ICG-001 alone",[1],could hardly retard the cell expansion
Palmitic-K(PpIX)-HAIYPRH [PT],Cells in apoptosis or necrosis state,[2],less than a quarter
same,Tumor accumulation (fluorescence imaging),[3],weaker tumor accumulation than PTI
